Measurements as given in ChEMBL document CHEMBL4038350 (J Med Chem, 2017).
Non-standard residues stand in square brackets, D forms with d. Residues, ends and D or L forms follow the SMILES beside them.

What was measured:
Assay type in all cases: functional, cell-based
[1] = molecular target: Melanocortin receptor 5 (Mus musculus) (UniProt P41149); test: Inverse agonist activity at mouse melanocortin receptor 5 expressed in HEK293 cells assessed as decrease in cAMP accumulation at 150 nM after 2 hrs by AlphaScreen assay relative to control; set-up: scale not given: the % may be the effect or the level left
How it was run: (§1)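 In mouse MC5R-HEK293 cells, cAMP was measured by AlphaScreen after 2 h peptide exposure (10−4 to 10−13 M) at room temperature. Each replicate was normalized to its signal at 10−10 M. For sigmoidal curves, percent inverse agonism was the change from basal to the high-concentration plateau. Apparent potency was taken as the curve inflection point. Three independent experiments were run.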

[2] = molecular target: Melanocortin receptor 3 (Mus musculus) (UniProt P33033); test: Agonist activity at mouse melanocortin receptor 3 expressed in HEK293 cells assessed as increase in cAMP accumulation at 100 uM after 2 hrs by AlphaScreen assay relative to control
How it was run: (§2)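 Cyclic peptides were dissolved in DMSO. Receptor-expressing HEK293 cells in IBMX-containing stimulation buffer (pH 7.4) were stimulated for 2 h at room temperature. cAMP was then detected by competitive AlphaScreen after a 2 h lysis/bead step. […] Values come from at least three independent experiments.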

[3] = molecular target: T1, Melanocortin receptor 4 (Mus musculus, UniProt P56450); test: Antagonist activity at mouse melanocortin receptor 4 expressed in HEK293 cells assessed as inhibition of NDP-MSH-induced cAMP accumulation after 2 hrs by AlphaScreen assay; conditions: read-out: pA2 (converted)
[4] = molecular target: Melanocortin receptor 4 (Mus musculus) (UniProt P56450); test: Agonist activity at mouse melanocortin receptor 4 expressed in HEK293 cells assessed as increase in cAMP accumulation at 100 uM after 2 hrs by AlphaScreen assay; how it was run: as §2
[5] = molecular target: Melanocyte-stimulating hormone receptor (Mus musculus) (UniProt Q01727); test: Agonist activity at mouse melanocortin receptor 1 expressed in HEK293 cells assessed as increase in cAMP accumulation at 100 uM after 2 hrs by AlphaScreen assay relative to control; how it was run: as §2
[6] = molecular target: T2, Melanocortin receptor 3 (Mus musculus, UniProt P33033); test: Antagonist activity at mouse melanocortin receptor 3 expressed in HEK293 cells assessed as inhibition of NDP-MSH-induced cAMP accumulation after 2 hrs by AlphaScreen assay; conditions: read-out: pA2 (converted)
[7] = molecular target: Melanocyte-stimulating hormone receptor (Mus musculus, UniProt Q01727); test: Agonist activity at mouse melanocortin receptor 1 expressed in HEK293 cells assessed as increase in cAMP accumulation after 2 hrs by AlphaScreen assay
How it was run: (§3)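 Donor beads and biotin-cAMP in lysis buffer followed for 2 h. The AlphaScreen signal was read. EC50 came from nonlinear least-squares fits, duplicates, at least three independent experiments.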

[8] = molecular target: T2, Melanocortin receptor 3; test: Agonist activity at mouse melanocortin receptor 3 expressed in HEK293 cells assessed as increase in cAMP accumulation after 2 hrs by AlphaScreen assay
[9] = molecular target: Melanocortin receptor 5 (Mus musculus) (UniProt P41149); test: Inverse agonist activity at mouse melanocortin receptor 5 expressed in HEK293 cells assessed as decrease in cAMP accumulation at 110 nM after 2 hrs by AlphaScreen assay relative to control; set-up: scale not given: the % may be the effect or the level left; how it was run: as §1
[10] = molecular target: T1, Melanocortin receptor 4; test: Agonist activity at mouse melanocortin receptor 4 expressed in HEK293 cells assessed as increase in cAMP accumulation after 2 hrs by AlphaScreen assay
[11] = molecular target: Melanocortin receptor 5 (Mus musculus) (UniProt P41149); test: Inverse agonist activity at mouse melanocortin receptor 5 expressed in HEK293 cells assessed as decrease in cAMP accumulation at 250 nM after 2 hrs by AlphaScreen assay relative to control; set-up: scale not given: the % may be the effect or the level left; how it was run: as §1
[12] = molecular target: Melanocortin receptor 5 (Mus musculus) (UniProt P41149); test: Inverse agonist activity at mouse melanocortin receptor 5 expressed in HEK293 cells assessed as decrease in cAMP accumulation at 140 nM after 2 hrs by AlphaScreen assay relative to control; set-up: scale not given: the % may be the effect or the level left; how it was run: as §1
[13] = molecular target: Melanocortin receptor 5 (Mus musculus, UniProt P41149); test: Agonist activity at mouse melanocortin receptor 5 expressed in HEK293 cells assessed as increase in cAMP accumulation after 2 hrs by AlphaScreen assay; how it was run: as §3
[14] = molecular target: Melanocyte-stimulating hormone receptor (Mus musculus) (UniProt Q01727); test: Partial agonist activity at mouse melanocortin receptor 1 expressed in HEK293 cells assessed as increase in cAMP accumulation after 2 hrs by AlphaScreen assay relative to NDP
How it was run: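 Mouse MC1R stably expressed in HEK293 cells, stimulated for 2 hr at room temperature in the dark. Peptide at 10−4 to 10−13 M in HBSS/HEPES buffer with 0.5 mM IBMX and 0.1% BSA, pH 7.4; forskolin 10−4 M. AlphaScreen cAMP detection after lysis and a further 2 hr. Signal normalized to maximal NDP-MSH response.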

[15] = molecular target: Melanocortin receptor 5 (Mus musculus) (UniProt P41149); test: Agonist activity at mouse melanocortin receptor 5 expressed in HEK293 cells assessed as increase in cAMP accumulation at 100 uM after 2 hrs by AlphaScreen assay relative to control; how it was run: as §2
[16] = molecular target: Melanocortin receptor 5 (Mus musculus) (UniProt P41149); test: Inverse agonist activity at mouse melanocortin receptor 5 expressed in HEK293 cells assessed as decrease in cAMP accumulation at 700 nM after 2 hrs by AlphaScreen assay relative to control; set-up: scale not given: the % may be the effect or the level left; how it was run: as §1

Sequence of Melanocyte-stimulating hormone receptor (Mus musculus) (Q01727 whole entry, looked up): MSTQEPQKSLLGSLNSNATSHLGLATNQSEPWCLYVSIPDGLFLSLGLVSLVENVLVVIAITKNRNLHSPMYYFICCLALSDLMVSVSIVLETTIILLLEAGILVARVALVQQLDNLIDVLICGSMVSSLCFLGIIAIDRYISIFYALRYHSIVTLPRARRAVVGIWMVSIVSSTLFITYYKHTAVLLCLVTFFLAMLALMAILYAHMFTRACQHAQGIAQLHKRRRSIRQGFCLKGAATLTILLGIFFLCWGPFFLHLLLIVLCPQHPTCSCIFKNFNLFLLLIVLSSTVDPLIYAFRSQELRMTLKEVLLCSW
Sequence of Melanocyte-stimulating hormone receptor (Q01727 whole entry): as the sequence (Q01727 whole entry, looked up) above
T1 sequence (P56450 whole entry): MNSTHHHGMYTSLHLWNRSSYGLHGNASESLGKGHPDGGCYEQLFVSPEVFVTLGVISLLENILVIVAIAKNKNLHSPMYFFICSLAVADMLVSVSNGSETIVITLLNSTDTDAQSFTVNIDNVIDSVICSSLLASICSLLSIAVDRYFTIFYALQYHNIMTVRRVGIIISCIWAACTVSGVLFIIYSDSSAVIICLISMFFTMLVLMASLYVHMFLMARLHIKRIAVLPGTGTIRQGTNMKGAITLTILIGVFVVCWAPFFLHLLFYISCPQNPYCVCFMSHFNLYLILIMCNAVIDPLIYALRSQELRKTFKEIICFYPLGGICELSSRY
Sequence of Melanocortin receptor 5 (Mus musculus) (P41149 whole entry): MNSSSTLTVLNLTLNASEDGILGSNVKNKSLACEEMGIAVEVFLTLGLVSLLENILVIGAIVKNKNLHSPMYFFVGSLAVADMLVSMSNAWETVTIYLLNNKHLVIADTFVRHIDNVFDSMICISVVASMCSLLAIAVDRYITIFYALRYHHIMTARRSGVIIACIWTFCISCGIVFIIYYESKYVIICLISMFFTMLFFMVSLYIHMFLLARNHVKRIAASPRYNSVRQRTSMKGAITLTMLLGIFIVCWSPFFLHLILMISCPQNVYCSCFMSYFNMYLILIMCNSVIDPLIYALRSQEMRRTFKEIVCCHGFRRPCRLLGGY
Sequence of Melanocortin receptor 3 (Mus musculus) (P33033 whole entry): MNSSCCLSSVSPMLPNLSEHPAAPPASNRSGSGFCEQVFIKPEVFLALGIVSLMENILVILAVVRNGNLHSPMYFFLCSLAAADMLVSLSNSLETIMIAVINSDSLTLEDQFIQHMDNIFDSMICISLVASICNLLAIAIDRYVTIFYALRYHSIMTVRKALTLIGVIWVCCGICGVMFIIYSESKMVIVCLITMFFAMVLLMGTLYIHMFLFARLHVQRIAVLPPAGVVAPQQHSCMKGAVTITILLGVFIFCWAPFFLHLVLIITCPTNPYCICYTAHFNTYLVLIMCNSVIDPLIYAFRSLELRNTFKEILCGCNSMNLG
T2 sequence (P33033 whole entry): as above
Sequence of Melanocortin receptor 4 (Mus musculus) (P56450 whole entry): as the sequence (P56450 whole entry) above
Sequence of Melanocortin receptor 5 (P41149 whole entry): as the sequence (P41149 whole entry) above

Q: `C[C@@H]1NC(=O)[C@H](Cc2c[nH]c3ccccc23)NC(=O)[C@H](Cc2ccccc2)NC(=O)[C@H](Cc2ccccc2)NC(=O)[C@H](CCCNC(=N)N)NC(=O)[C@@H]2CCCN2C(=O)[C@H]2CCCN2C(=O)[C@H](Cc2ccccc2)NC1=O` (cyclo(RFFWAF[dP]P)) was tested. Which Activity [1] did it give?
A: The Activity was 20%.

Q: And the Activity [2]?
A: Its Activity is 40%.

Q: And the Kb [3]?
A: The Kb was 155 nM.

Q: What about the Activity [4] of the same compound?
A: The Activity was 50%.

Q: And the Activity [5]?
A: Its Activity is 80%.

Q: And the Kb [6]?
A: Its Kb is 2000 nM.

Q: `C[C@@H]1NC(=O)[C@@H](CN)NC(=O)[C@H](Cc2ccccc2)NC(=O)[C@H](Cc2ccccc2)NC(=O)[C@H](CCCNC(=N)N)NC(=O)[C@@H]2CCCN2C(=O)[C@H]2CCCN2C(=O)[C@H](Cc2ccccc2)NC1=O` was tested. Which EC50 [7] did it give?
A: Its EC50 is over 100000 nM.

Q: And the EC50 [8]?
A: The EC50 was over 100000 nM.

Q: What about the Activity [9] of the same compound?
A: Its Activity is 10%.

Q: What about the Kb [6] of the same compound?
A: Its Kb is 200 nM.

Q: What does the source list for `C[C@@H]1NC(=O)[C@H](C)NC(=O)[C@H](Cc2ccccc2)NC(=O)[C@H](Cc2ccccc2)NC(=O)[C@H](CCCNC(=N)N)NC(=O)[C@@H]2CCCN2C(=O)[C@H]2CCCN2C(=O)[C@H](Cc2ccccc2)NC1=O`?
A: EC50 [10]: > 100000 nM; EC50 [7]: > 100000 nM; Kb [3]: 47.9 nM; EC50 [8]: > 100000 nM; Kb [6]: > 3160 nM; Activity [11]: 20%

Q: What does the source list for `C[C@@H]1NC(=O)[C@H](CO)NC(=O)[C@H](Cc2ccccc2)NC(=O)[C@H](Cc2ccccc2)NC(=O)[C@H](CCCNC(=N)N)NC(=O)[C@@H]2CCCN2C(=O)[C@H]2CCCN2C(=O)[C@H](Cc2ccccc2)NC1=O`?
A: EC50 [10]: > 100000 nM; EC50 [7]: > 100000 nM; Activity [12]: 25%; Kb [3]: 20 nM; EC50 [8]: > 100000 nM; Kb [6]: 1260 nM

Q: Which results are given for `N=C(N)NCCC[C@@H]1NC(=O)[C@@H]2CCCN2C(=O)[C@H]2CCCN2C(=O)[C@H](Cc2ccccc2)NC(=O)[C@H](Cc2c[nH]cn2)NC(=O)[C@H](CC(N)=O)NC(=O)[C@H](Cc2ccccc2)NC(=O)[C@H](Cc2ccccc2)NC1=O` (cyclo(RFFNHF[dP]P))?
A: EC50 [10]: > 100000 nM; EC50 [7]: 2600 nM; EC50 [13]: > 100000 nM; Kb [3]: 851 nM; EC50 [8]: > 100000 nM; Activity [14]: 40%; Kb [6]: > 3160 nM

Q: Which results are given for `N=C(N)NCCC[C@@H]1NC(=O)[C@@H]2CCCN2C(=O)[C@H]2CCCN2C(=O)[C@H](Cc2ccccc2)NC(=O)[C@H](Cc2ccccc2)NC(=O)[C@H](CC(N)=O)NC(=O)[C@H](Cc2ccccc2)NC(=O)[C@H](Cc2ccccc2)NC1=O`?
A: Activity [2]: 35%; Kb [3]: 1950 nM; Activity [4]: 35%; Activity [5]: 70%; Activity [15]: 25%; Kb [6]: 1910 nM

Q: `C[C@@H]1NC(=O)[C@H](CCC(=O)O)NC(=O)[C@H](Cc2ccccc2)NC(=O)[C@H](Cc2ccccc2)NC(=O)[C@H](CCCNC(=N)N)NC(=O)[C@@H]2CCCN2C(=O)[C@H]2CCCN2C(=O)[C@H](Cc2ccccc2)NC1=O` was tested. Which EC50 [10] did it give?
A: Its EC50 is over 100000 nM.

Q: And the Activity [16]?
A: Its Activity is 10%.

Q: And the EC50 [7]?
A: The EC50 was 20500 nM.

Q: And the Kb [3]?
A: The Kb was 100 nM.

Q: What about the EC50 [8] of the same compound?
A: The EC50 was over 100000 nM.

Q: What about the Kb [6] of the same compound?
A: The Kb was over 3160 nM.

Q: How did the EC50 [10] turn out when `N=C(N)NCCC[C@@H]1NC(=O)[C@@H]2CCCN2C(=O)[C@H]2CCCN2C(=O)[C@H](Cc2ccccc2)NC(=O)[C@H](CCCCN)NC(=O)[C@H](CC(N)=O)NC(=O)[C@H](Cc2ccccc2)NC(=O)[C@H](Cc2ccccc2)NC1=O` was run?
A: Its EC50 is over 100000 nM.

Q: And the Activity [2]?
A: Its Activity is 45%.

Q: And the Kb [3]?
A: The Kb was 776 nM.

Q: And the Activity [5]?
A: Its Activity is 60%.

Q: And the Activity [15]?
A: Its Activity is 45%.

Q: What about the Kb [6] of the same compound?
A: Its Kb is over 3160 nM.
